Test results as given in ChEMBL document CHEMBL5674880 (PLoS One, 2018).
Blank lines part the entries; values can stand above or below the compound they belong to.

Tests used:
Type in all cases: functional, cell-based
NCI-H508 = assay: Antiproliferative activity against human NCI-H508 cells after 10 days; conditions: NCI-H508, 240 h
In short: (§1)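 Broad cancer cell line panel (Eurofins Oncopanel, about 240 lines; mycoplasma negative, STR verified) grown in 2D culture and exposed to compound in a 10-day proliferation assay. The top concentration was 10 μM for the SMYD2 inhibitor series and 25 μM for the SMYD3 inhibitor. The proliferative IC50 is taken from concentration-response data, each value the mean of three biological replicates.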

MCF7 = assay: Antiproliferative activity against human MCF7 cells after 10 days; conditions: MCF7, 240 h; in short: as §1
A101D = assay: Antiproliferative activity against human A101D cells after 10 days; conditions: 240 h
In short: (§2)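 Tested as part of a 240-line cancer cell panel (Eurofins Oncopanel); all lines were mycoplasma-negative and STR-verified. Cells were exposed to a compound concentration series in 2D culture for 10 days. The highest concentration was 10 μM or 25 μM, depending on the inhibitor. Antiproliferative IC50 was derived from the mean of three biological replicates.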

[1] = Antiproliferative activity against human SW579 cells after 10 days; conditions: SW579, 240 h
ChaGo-K-1 = assay: Antiproliferative activity against human ChaGo-K-1 cells after 10 days; conditions: ChaGo-K-1, 240 h
In short: (§3)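 10-day 2D proliferation screen of a broad cancer cell panel (about 240 lines, Eurofins Oncopanel). All lines were mycoplasma negative and STR verified. Compounds were dosed up to a top concentration of 10 μM or 25 μM, depending on the inhibitor. Anti-proliferative IC50 values are the average of three biological replicates.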

LNCaP = assay: Antiproliferative activity against human LNCaP cells after 10 days; conditions: 240 h; in short: as §1
647-V = assay: Antiproliferative activity against human 647-V cells after 10 days; conditions: 240 h
In short: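 Tested in the Eurofins Oncopanel of about 240 cancer cell lines, all mycoplasma-negative and STR-verified. Cells were exposed to compound for 10 days in 2D culture, and a proliferative IC50 was derived from the concentration series. The highest concentration tested was 10 μM in the SMYD2 inhibitor screen and 25 μM in the SMYD3 inhibitor screen. Values are means of three biological replicates.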

KLE = assay: Antiproliferative activity against human KLE cells after 10 days; conditions: 240 h; in short: as §1
DB = assay: Antiproliferative activity against human DB cells after 10 days; conditions: 240 h; in short: as §3
Caov-3 cell line = assay: Antiproliferative activity against human Caov-3 cells after 10 days; conditions: Caov-3, 240 h; in short: as §3
J82 = assay: Antiproliferative activity against human J82 cells after 10 days; conditions: J82, 240 h; in short: as §1
OE19 = assay: Antiproliferative activity against human OE19 cells after 10 days; conditions: OE19, 240 h; in short: as §1
[2] = Antiproliferative activity against human A7 cells after 10 days; conditions: A7, 240 h; in short: as §2
CAKI-2 = assay: Antiproliferative activity against human CAKI-2 cells after 10 days; conditions: CAKI-2, 240 h; in short: as §2
SW 954 = assay: Antiproliferative activity against human SW 954 cells after 10 days; conditions: SW 954, 240 h
CWR22R = assay: Antiproliferative activity against human 22Rv1 cells after 10 days; conditions: 22Rv1, 240 h; in short: as §2
A673 = assay: Antiproliferative activity against human A673 cells after 10 days; conditions: A673, 240 h; in short: as §2
SK-UT-1 = assay: Antiproliferative activity against human SK-UT-1 cells after 10 days; conditions: SK-UT-1, 240 h
Hs746T = assay: Antiproliferative activity against human Hs746T cells after 10 days; conditions: 240 h; in short: as §3
[3] = tested on: KATO III stomach cancer cell line; assay: Antiproliferative activity against human KATO III cells after 10 days; conditions: 240 h; in short: as §1
SU.86.86 = assay: Antiproliferative activity against human SU-86-86 cells after 10 days; conditions: SU.86.86, 240 h
SW13 = assay: Antiproliferative activity against human SW13 cells after 10 days; conditions: SW13, 240 h
CHP-212 = assay: Antiproliferative activity against human CHP-212 cells after 10 days; conditions: CHP-212, 240 h; in short: as §2
THP-1 = assay: Antiproliferative activity against human THP-1 cells after 10 days; conditions: THP-1, 240 h
MES-SA = assay: Antiproliferative activity against human MES-SA cells after 10 days; conditions: 240 h; in short: as §1
MIA PaCa-2 = assay: Antiproliferative activity against human Mia PaCa-2 cells after 10 days; conditions: MIA PaCa-2, 240 h; in short: as §1
JAR = assay: Antiproliferative activity against human JAR cells after 10 days; conditions: 240 h; in short: as §1
SW900 = assay: Antiproliferative activity against human SW900 cells after 10 days; conditions: SW900, 240 h
A498 = assay: Antiproliferative activity against human A498 cells after 10 days; conditions: A498, 240 h; in short: as §2
SAOS-2 = assay: Antiproliferative activity against human SAOS-2 cells after 10 days; conditions: SAOS-2, 240 h
769-P = assay: Antiproliferative activity against human 769-P cells after 10 days; conditions: 240 h; in short: as §2
D283 Med = assay: Antiproliferative activity against human D283 Med cells after 10 days; conditions: 240 h; in short: as §3
BT-549 = assay: Antiproliferative activity against human BT-549 cells after 10 days; conditions: BT-549, 240 h; in short: as §2
A-431 = assay: Antiproliferative activity against human A-431 cells after 10 days; conditions: A-431, 240 h; in short: as §2
Hs 766 = assay: Antiproliferative activity against human Hs766T cells after 10 days; conditions: Hs 766, 240 h; in short: as §3
SK-MES-1 = assay: Antiproliferative activity against human SK-MES-1 cells after 10 days; conditions: SK-MES-1, 240 h
Y79 = assay: Antiproliferative activity against human Y79 cells after 10 days; conditions: Y79, 240 h
786-0 = assay: Antiproliferative activity against human 786-0 cells after 10 days; conditions: 786-0, 240 h; in short: as §2
RPMI-7951 = assay: Antiproliferative activity against human RPMI-7951 cells after 10 days; conditions: RPMI-7951, 240 h
NCI-H446 = assay: Antiproliferative activity against human NCI-H446 cells after 10 days; conditions: NCI-H446, 240 h; in short: as §1
SK-BR-3 = assay: Antiproliferative activity against human SK-BR-3 cells after 10 days; conditions: SK-BR-3, 240 h
EM-2 = assay: Antiproliferative activity against human EM-2 cells after 10 days; conditions: EM-2, 240 h; in short: as §3
Daoy = assay: Antiproliferative activity against human Daoy cells after 10 days; conditions: 240 h; in short: as §3
5637 = assay: Antiproliferative activity against human 5637 cells after 10 days; conditions: Homo sapiens, 5637, 240 h; in short: as §2
SNU1 = assay: Antiproliferative activity against human SNU1 cells after 10 days; conditions: SNU1, 240 h
Calu-6 = assay: Antiproliferative activity against human Calu-6 cells after 10 days; conditions: Calu-6, 240 h; in short: as §3
BV-173 = assay: Antiproliferative activity against human BV-173 cells after 10 days; conditions: BV-173, 240 h; in short: as §2
SK-MEL-1 = assay: Antiproliferative activity against human SK-MEL-1 cells after 10 days; conditions: SK-MEL-1, 240 h
SW948 = assay: Antiproliferative activity against human SW948 cells after 10 days; conditions: SW948, 240 h

- IC50 (NCI-H508): 3.09 µM
- IC50 (MCF7): 3.11 µM
- IC50 (LNCaP): 3.44 µM
- IC50 (SK-UT-1): 1.41 µM
- IC50 [3]: 1.39 µM
- IC50 (SW13): 2.68 µM
- IC50 (THP-1): 2.86 µM
- IC50 (MIA PaCa-2): 2.03 µM
- IC50 (SW900): 3.22 µM
- IC50 (BT-549): 3.29 µM
- IC50 (A-431): 6.35 µM
- IC50 (SK-MES-1): 1.18 µM
- IC50 (786-0): 2.1 µM
- IC50 (NCI-H446): 3.16 µM
- IC50 (SK-BR-3): 1.17 µM
- IC50 (SNU1): 1.19 µM
- IC50 (Calu-6): 3.68 µM
- IC50 (SK-MEL-1): 1.9 µM
- IC50 (SW948): 3.91 µM
SMILES: Cc1cn(CCN2CCN(c3ccccc3-c3cc(C#N)cc(C(=O)NCCCN4CCCC4)c3)CC2)c2ccccc12
- IC50 (A101D): 1.23 µM
- IC50 [1]: 2.98 µM
- IC50 (ChaGo-K-1): 1.23 µM
- IC50 (647-V): 1.48 µM
- IC50 (KLE): 3.21 µM
- IC50 (DB): 1.17 µM
- IC50 (Caov-3 cell line): 2.6 µM
- IC50 (J82): 3.15 µM
- IC50 (OE19): 2.52 µM
- IC50 [2]: 2.54 µM
- IC50 (CAKI-2): 1.22 µM
- IC50 (SW 954): 4.07 µM
- IC50 (CWR22R): 1.06 µM
- IC50 (A673): 2.03 µM
- IC50 (Hs746T): 4.29 µM
- IC50 (SU.86.86): 3.55 µM
- IC50 (CHP-212): 2.1 µM
- IC50 (MES-SA): 2.3 µM
- IC50 (JAR): 2.88 µM
- IC50 (A498): 2.01 µM
- IC50 (SAOS-2): 3.03 µM
- IC50 (769-P): 2.76 µM
- IC50 (D283 Med): 2.51 µM
- IC50 (Hs 766): 2.75 µM
- IC50 (Y79): 3.53 µM
- IC50 (RPMI-7951): 2.05 µM
- IC50 (EM-2): 2.22 µM
- IC50 (Daoy): 3.67 µM
- IC50 5637: 6.75 µM
- IC50 (BV-173): 1.33 µM

- IC50 (NCI-H508): > 10 µM
- IC50 (MCF7): > 10 µM
- IC50 (LNCaP): > 10 µM
- IC50 (SK-UT-1): > 10 µM
- IC50 [3]: > 10 µM
- IC50 (SW13): > 10 µM
- IC50 (THP-1): > 10 µM
- IC50 (MIA PaCa-2): > 10 µM
- IC50 (SW900): > 10 µM
- IC50 (BT-549): > 10 µM
- IC50 (A-431): > 10 µM
- IC50 (SK-MES-1): > 10 µM
- IC50 (786-0): > 10 µM
- IC50 (NCI-H446): > 10 µM
- IC50 (SK-BR-3): > 10 µM
- IC50 (SNU1): > 10 µM
- IC50 (Calu-6): > 10 µM
- IC50 (SK-MEL-1): > 10 µM
- IC50 (SW948): > 10 µM
SMILES: O=C(NC1CN(Cc2cnn(Cc3ccccc3)c2)C1)c1cn(C2CC2)nn1
- IC50 (A101D): > 10 µM
- IC50 [1]: > 10 µM
- IC50 (ChaGo-K-1): > 10 µM
- IC50 (647-V): > 10 µM
- IC50 (KLE): > 10 µM
- IC50 (DB): 0.663 µM
- IC50 (Caov-3 cell line): > 10 µM
- IC50 (J82): > 10 µM
- IC50 (OE19): > 10 µM
- IC50 [2]: > 10 µM
- IC50 (CAKI-2): > 10 µM
- IC50 (SW 954): > 10 µM
- IC50 (CWR22R): > 10 µM
- IC50 (A673): > 10 µM
- IC50 (Hs746T): > 10 µM
- IC50 (SU.86.86): > 10 µM
- IC50 (CHP-212): > 10 µM
- IC50 (MES-SA): > 10 µM
- IC50 (JAR): > 10 µM
- IC50 (A498): > 10 µM
- IC50 (SAOS-2): > 10 µM
- IC50 (769-P): > 10 µM
- IC50 (D283 Med): > 10 µM
- IC50 (Hs 766): > 10 µM
- IC50 (Y79): > 10 µM
- IC50 (RPMI-7951): > 10 µM
- IC50 (EM-2): > 10 µM
- IC50 (Daoy): > 10 µM
- IC50 5637: > 10 µM
- IC50 (BV-173): > 10 µM
